In ChEMBL document CHEMBL1152262, “New cyclic somatostatin analogues containing a pyrazinone ring: importance of Tyr for antiproliferative activity” (2008):
Where a SMILES comes first, the peptide text is derived from it. Bridges are numbered along the chain shown (N, C = ends). [ ]: non-standard residue; d: D form.

Experiments:
Type in all cases: functional
A-431 [1] = assay: Antiproliferative activity against human A431 cells at 25 uM by MTT assay
Procedure, shortened: (§1)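 MTT read-out of proliferation in A431 (human epithelial tumour) and SW480 (human colon carcinoma) cells, both described as expressing SSTRs. Each analogue was tested at […]. TT-232 and cycloheximide were run as positive controls.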

SW480 [2] = assay: Antiproliferative activity against human SW480 cells at 50 uM by MTT assay; procedure, shortened: as §1
A-431 [3] = assay: Antiproliferative activity against human A431 cells at 10 uM by MTT assay; procedure, shortened: as §1
SW480 [4] = assay: Antiproliferative activity against human SW480 cells at 10 uM by MTT assay; procedure, shortened: as §1
A-431 [5] = assay: Antiproliferative activity against human A431 cells at 50 uM by MTT assay; procedure, shortened: as §1
SW480 [6] = assay: Antiproliferative activity against human SW480 cells at 25 uM by MTT assay; procedure, shortened: as §1

SMILES | Activity (A-431 [1]) [%] | Activity (SW480 [2]) [%] | Activity (A-431 [3]) [%] | Activity (SW480 [4]) [%] | Activity (A-431 [5]) [%] | Activity (SW480 [6]) [%]
Cc1cc(O)cc(C)c1C[C@@H]1NC(=O)CCc2nc(C)c([nH]c2=O)CCCCNC(=O)[C@H](CCCCN)NC(=O)[C@@H](Cc2c[nH]c3ccccc23)NC1=O | 0 | 7 | 0 | 2 | 0 | 11
Cc1nc2c(=O)[nH]c1CCCCNC(=O)[C@H](CCCCN)NC(=O)[C@@H](Cc1c[nH]c3ccccc13)NC(=O)[C@H](Cc1ccc(O)cc1)NC(=O)CC2 | 42 | 35 | 28 | 35 | 58 | 31
Cc1nc2c(=O)[nH]c1CCC(=O)N[C@@H](Cc1ccccc1)C(=O)N[C@H](Cc1c[nH]c3ccccc13)C(=O)N[C@@H](CCCCN)C(=O)NCCCC2 | 28 | 0 | 31 | 0 | 25 | 7
Cc1nc2c(=O)[nH]c1CCC(=O)N[C@@H](Cc1ccc(O)cc1)C(=O)N[C@H](Cc1c[nH]c3ccccc13)C(=O)N[C@@H](CCCCN)C(=O)NCCCC2 | 36 | 7 | 19 | 24 | 56 | 23
Cc1nc2c(=O)[nH]c1CCCCNC(=O)[C@H](CCCCN)NC(=O)[C@@H](Cc1c[nH]c3ccccc13)NC(=O)[C@H](Cc1ccccc1)NC(=O)CC2 | 0 | 4 | 0 | 2 | 0 | 4
Cc1cc(O)cc(C)c1C[C@@H]1NC(=O)CCc2[nH]c(=O)c(nc2C)CCCCNC(=O)[C@H](CCCCN)NC(=O)[C@@H](Cc2c[nH]c3ccccc23)NC1=O | 0 | 14 | 0 | 8 | 0 | 16
C[C@@H]1C[C@@H]([C@H](O)CC2CC(=O)NC(=O)C2)C(=O)[C@@H](C)C1 [CYCLOHEXIMIDE] | 70 | 92 | 40 | 68 | 80 | 85
C[C@@H](O)[C@H](NC(=O)[C@@H]1CSSC[C@H](NC(=O)[C@H](N)Cc2ccccc2)C(=O)N[C@@H](Cc2ccc(O)cc2)C(=O)N[C@H](Cc2c[nH]c3ccccc23)C(=O)N[C@@H](CCCCN)C(=O)N1)C(N)=O [TT-232] (H-[dF]CY[dW]KCT-NH2; disulfide 2-6) | 60 | 88 | 50 | 13 | 80 | 47
